# Experimental data of several laboratories.
# Each line is one published result; the experiments were not run side by side. pEC50, pIC50: −log10 of the molar value.
Compound,tested on,assay,test system,setting,measurement,result
C[C@@]1(O)CC[C@@]2(C)[C@@H](CC[C@@H]3[C@@H]2CC[C@]2(C)[C@@H]([N+](=O)[O-])CC[C@@H]32)C1,,6 Hz seizures,mouse,intraperitoneal,ED50,8.8 mg/kg
CO[C@H]1/C=C/O[C@@]2(C)Oc3c(C)c(O)c4c(O)c(c(/C=N/N5CCN(C)CC5)c(O)c4c3C2=O)NC(=O)/C(C)=C\C=C\[C@H](C)[C@H](O)[C@@H](C)[C@@H](O)[C@@H](C)[C@H](OC(C)=O)[C@@H]1C,Mycolicibacterium aurum,"microbial growth, agar dilution",,,MIC,0.78 µg/mL
CC(C(=O)N1CCCC1)c1cccc(C(OC(=O)N2CCCC2)c2ccccc2)c1 (stereo not shown),L1210,cell growth or viability,,48 h,pIC50,4.39
Cc1cc(NC2Cc3cc(F)c(F)cc3C2)n2nc(C(C)(F)F)nc2n1,Plasmodium falciparum,parasite growth,HB3,"drug-resistant strain, blood stage",pEC50,7.68
Cc1nc(Nc2ccc(C)c(Cl)c2)c2c(C)noc2n1,Plasmodium falciparum,"parasite growth, SYBR Green",3D7,,pEC50,6.47
CONC(=O)OC(c1ccccc1)c1cccc(C(C)C(=O)NOC)c1 (stereo not shown),FM3A,cell growth or viability,,48 h,pIC50,5.00
C[C@]12CC[C@H](O)C[C@@H]1CC[C@@H]1[C@@H]2CC[C@]2(C)[C@@H]([N+](=O)[O-])CC[C@@H]12,,6 Hz seizures,mouse,intraperitoneal,ED50,83 mg/kg
Cc1sc(CNCCCNc2cc(=O)c3ccccc3[nH]2)c(I)c1C,Plasmodium falciparum,"parasite growth, SYBR Green",3D7,,pEC50,6.47
CCCCCCCCCCOc1cc2c(O)c(C(=O)OCC)cnc2cc1OCC,Plasmodium falciparum,"parasite growth, SYBR Green",W2,blood stage,pIC50,> 8.24
c1csc(-c2nnc3sc(Cc4ccc5c(c4)CCCC5)nn23)c1,Plasmodium falciparum,"parasite growth, SYBR Green",3D7,72 h,pEC50,< 4.90
CCN(CC)CCCC(C)Nc1ccnc2cc(Cl)ccc12 (stereo not shown),Plasmodium falciparum,parasite growth,D6,blood stage,IC50,0.02 µg/mL
CCOc1cccc(=O)c2c(C)n(Cc3ccc(Cl)cc3)c(C)c12,Plasmodium falciparum,"parasite growth, SYBR Green",3D7,,pEC50,6.23
CC(C(=O)NCC1CCCCC1)c1cccc(C(OC(=O)NCC2CCCCC2)c2ccccc2)c1 (stereo not shown),L1210,cell growth or viability,,48 h,pIC50,4.96
